G6PDH CS: L. mesenteroides G6PDH inhibition counter-screen | Purified L. mesenteroides G6PDH, diaphorase/resazurin coupled fluorescence, 45 min | inhibition, % at 5 µM | 0.12% of 200,000 active | AID 1020; in the data active = inhibition above about 50%
Diaph act CS: activates diaphorase or chemically reduces, flagging diaphorase assay artifacts. Diaphorase/resazurin coupled assay, resorufin fluorescence, 16 min; stronger effect = higher value; 1 = vehicle wells, 0 = NADH-free wells. activation factor at 20 µM. 0.005% of 190,000 active;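 active = diaphorase activity raised at least twofold by the compound at 20 µM; inactive = activation factor below 2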
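Test system: Clostridium kluyveri diaphorase, purified enzyme; input: enzyme 0.07 U/mL final; buffer or medium: 50 mM HEPES pH 7.4 with 4.542 mM MgCl2, 0.005% Tween 20; also added: 0.114 mM NADH and 0.1 mM resazurin, final amounts; schedule: 16 min enzyme reaction, ambient temperature; technique: fluorescence of resorufin, 544 nm excitation, 590 nm emission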
TbHK1 inh: blocks Trypanosoma brucei hexokinase 1 activity. recombinant TbHK1, G6PDH-coupled NADH A340. inhibition, % at 10 µM. 0.11% of 220,000 active. AID 1430;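 active = inhibition of 50% or more in the single-dose primary screen; inactive = inhibition below 50%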
PMI act satM6P: activators of human phosphomannose isomerase at near-saturating mannose 6-phosphate; P34949; coupled PMI enzyme assay, resazurin fluorescence, 20 min; stronger effect = higher value; 1 = untreated enzyme, 0 = substrate-free blank; activation factor at 20 µM; 0.34% of 190,000 active;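 active = activation factor of 2 or more at 20 µM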
Target sequence (P34949 whole entry, looked up): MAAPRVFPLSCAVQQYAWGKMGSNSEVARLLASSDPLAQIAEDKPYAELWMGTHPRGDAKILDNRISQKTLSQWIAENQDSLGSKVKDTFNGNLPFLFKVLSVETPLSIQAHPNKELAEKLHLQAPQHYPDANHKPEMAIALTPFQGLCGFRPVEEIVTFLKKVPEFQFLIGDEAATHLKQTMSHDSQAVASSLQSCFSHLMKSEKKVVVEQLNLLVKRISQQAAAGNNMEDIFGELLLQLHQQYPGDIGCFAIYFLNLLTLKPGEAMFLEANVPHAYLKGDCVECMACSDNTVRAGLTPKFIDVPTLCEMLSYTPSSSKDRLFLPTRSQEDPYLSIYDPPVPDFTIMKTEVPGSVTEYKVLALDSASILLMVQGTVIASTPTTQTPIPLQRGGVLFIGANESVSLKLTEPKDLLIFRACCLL
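Test system: human phosphomannose isomerase with PGI, G6PDH, diaphorase coupling enzymes; Amount: PMI at 15 ng/mL final; Reagent: Mannose-6-phosphate 1.0 mM (near-saturating) plus 0.22 mM NADP+; Timing: 20 min, room temperature; Technique: resorufin fluorescence at Ex 544/Em 590 nm; Dosing: 20 µM single dose.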
PMI activator: activators of human phosphomannose isomerase | P34949 | purified human PMI, coupled resazurin fluorescence, 20 min; stronger effect = higher value; 1 = vehicle control, 0 substrate-free wells | activation factor at 20 µM | 0.005% of 190,000 active | AID 1214;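 active = activation factor of 2 or more at 20 µM, relative to plate controls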
Diaphorase inh: counter-screen for diaphorase-based assays: diaphorase inhibitors and chemical oxidizers. diaphorase resazurin-to-resorufin fluorescence, NADH, 16 min; bacterial (C. kluyveri) enzyme, not human. inhibition, % at 20 µM. 0.69% of 190,000 active;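 active = primary screen inhibition at 20 µM above a set limit, cut at about 50% in these data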;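 note: plate controls were DMSO with full reaction for no effect and wells lacking NADH for full effect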
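Assay system: diaphorase enzyme from Clostridium kluyveri. Quantity: enzyme working solution with 0.14 U/mL diaphorase. Schedule: reaction incubation of 16 min at room temperature. Technique: resorufin fluorescence, excitation 544 nm, emission 590 nm. Controls: No-NADH positive control and DMSO neutral control.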
An asterisk follows results filed as active; . = no result shown. A selection: hits, their analogues and other compounds. The true share with any hit is near 1.1%.

SMILES | G6PDH CS | Diaph act CS | TbHK1 inh | PMI act satM6P | PMI activator | Diaphorase inh
Cc1ccc2c(c1)nc(NCCO)n2C | 4 | 1 | 1 | 0.9 | 1 | 1
O=C(O)CN(c1cccc(C(F)(F)F)c1)S(=O)(=O)c1ccccc1 | 8 | 0.9 | -9 | 1 | 0.9 | 14
O=C(N/N=C/c1ccc(N2CCCCC2)o1)c1ccccc1 | 10 | 0.9 | 29 | 0.9 | 1 | 13
Oc1ccc(-c2csc(-c3ccccc3)n2)cc1O | 19 | 0.3 | 3 | 0.7 | 0.4 | 71*
COc1ccc(C(=O)NCC(=O)OCC(=O)N2CCc3ccccc32)cc1 | 5 | 0.9 | -1 | 1.1 | 1.1 | 12
CCOCCCNC(=O)C(NC(=O)c1ccc(NC(C)=O)cc1)c1ccc(C)cc1 (configuration not stated) | 15 | 0.9 | -4 | 0.9 | 0.8 | 12
COCc1ccc(C(=O)N2CCCC(CCC(=O)NCc3ccccc3F)C2)o1 (configuration not stated) | 9 | 1 | -9 | 1 | 1 | 3
CCOC(=O)CN(C(=O)COc1nc(-c2ccccc2)cc(C)c1C#N)c1ccccc1C | . | . | -15 | . | . | .
Cc1ccnc(SCCn2c(N3CC(C)CC(C)C3)nc3c2c(=O)n(C)c(=O)n3C)n1 (configuration not stated) | 7 | 0.5 | -6 | 1 | 1 | 51*
Cc1sc2ncn(/N=C/c3ccco3)c(=O)c2c1C | . | . | -32 | . | . | .
Cc1cc(C)c2c(N=NN3CCCCC3)[nH]nc2n1 | -3 | 1 | -8 | 1.6 | 1.5 | 2
C/C(=N\NC=O)c1ccncc1 | 3 | 1.1 | -5 | 1 | 1.1 | -13
O=C(Cc1ccccc1)Nc1cccc(N2C(=O)C=CC2=O)c1 | 5 | 0.8 | 2 | 2.1* | 1.5 | 20
O=c1sc2ccccc2n1COc1ccccc1 | 0 | 0.3 | 5 | 1 | 1 | 70*
CN(C)S(=O)(=O)Oc1cc(Cl)ccc1C(=O)Nc1ccc(F)cc1F | 3 | 1.1 | 6 | 1.1 | 1.1 | -10
O=[N+]([O-])c1ccc(Cl)c(C2Nc3cccc4cccc(c34)N2)c1 | 7 | 0.4 | -2 | 0.4 | 0.6 | 57*
Cc1ccc2[nH]c3c(c2c1)CCc1cn[nH]c1-3 | -45 | 0.3 | 2 | 0.4 | 0.3 | 70*
CNc1nnc(Sc2ncccc2[N+](=O)[O-])s1 | . | . | -23 | . | . | .
O=C1CCC2(CC1)NC(=O)N(c1ccccc1)N2 | 3 | 0.8 | -3 | 2.6* | 1.7 | 17
O=C(Nc1ccc(N2CCOCC2)cc1)Nc1ccc2nc(-c3ccco3)c(-c3ccco3)nc2c1 | 12 | 0.8 | -19 | 0.7 | 1 | 21
COc1cc(NC(=O)C/C(C)=N/NC(=O)C(=O)NCCO)c(OC)cc1Cl | . | . | -9 | . | . | .
CC1Nc2nc(N(C)C)[nH]c(=O)c2NC1C (configuration not stated) | 4 | 0.9 | -25 | 2.7* | 1.8 | 7
CCOC(=O)c1cc2c(N)c(C(=O)c3ccc(Br)cc3)sc2[nH]c1=O | 0 | 0.7 | -37 | 1.3 | 1.3 | 27
CC(=O)/C(=N\Nc1ccc(Cl)cc1)Sc1nnc(-c2ccccc2)n1-c1ccccc1 | -17 | 0.9 | -3 | 2* | 1.4 | 14
Cc1cccc(NC2=C/C(=N/S(=O)(=O)c3cccs3)c3ccccc3C2=O)c1 | 53* | 0.9 | -5 | 0.4 | 1 | 13
SMILES | G6PDH CS | Diaph act CS | TbHK1 inh | PMI act satM6P | PMI activator | Diaphorase inh
COc1ccc(C2NN=C(c3ccc(C)cc3)S2)cc1OC (configuration not stated) | 7 | 0.9 | -14 | 2.9* | 1.8 | 6
O=C(O)CC1S/C(=N/N=C/c2ccc(-c3ccccc3[N+](=O)[O-])o2)NC1=O (configuration not stated) | 12 | 0.5 | -67 | 0.5 | 0.3 | 52*
CCN1c2ccccc2N(C)C1(C)c1ccccc1 (configuration not stated) | -5 | 0.4 | -13 | 0.5 | 0.4 | 59*
CS/C(=N\S(=O)(=O)c1ccccc1)c1ccccc1 | 2 | 1 | 29 | 2* | 1.7 | -2
CC(C)(C)C1=CC(=O)C(N2CCOCC2)=CC1=O | 55* | 0.7 | -6 | 0.3 | 0.9 | 32
COc1cccc(CNc2ccc(N3CCCCC3)cc2)c1OC | 13 | 0.4 | 5 | 0.4 | 0.3 | 60*
CC/C(=N/Nc1ccccc1)c1cnnc(-c2ccccc2)n1 | -2 | 1.1 | 13 | 2.9* | 1.9 | -5
O=C(CSc1ccccc1)Nc1cc(S(=O)(=O)N2CCOCC2)ccc1N1CCOCC1 | 14 | 0.9 | -3 | 1 | 0.6 | 12
Cc1ccc2nc(N3C(=O)C(O)=C(C(=O)c4cc5ccccc5o4)C3c3cccs3)sc2c1 (configuration not stated) | 8 | 0.9 | -3 | 2* | 1.4 | 12
Cc1cccc(CSc2nc3c(c(-c4cccs4)c2C#N)CN(C)CC3)c1 | 0 | 0.4 | 0 | 0.4 | 0.3 | 58*
O=C(NCc1ccc(/C=c2\sc3n(c2=O)CCN=3)o1)C(=O)Nc1ccccc1 | 9 | 0.5 | -5 | 0.5 | 0.8 | 45
Cc1occc1C(=O)N/N=C/c1cnn(C)c1C | -1 | 0.4 | 1 | 0.4 | 0.6 | 60*
COc1cc2c(cc1OC)C1=C(C#N)CC/C(=N\S(=O)(=O)c3cccc(Cl)c3)N1CC2 | 0 | 0.4 | -14 | 0.9 | 0.9 | 61*
O=C(c1ccc2nc(-c3ccco3)c(-c3ccco3)nc2c1)N1CCN(c2ccccc2)CC1 | -28 | 0.4 | -10 | 1.2 | 0.9 | 56*
CSCC[C@H](NC(=O)OC(C)(C)C)c1nnc(SCC(=O)Nc2c(C)cccc2C)o1 | 2 | 0.9 | 51* | 1 | 1 | 15
c1cc2c3c(cccc3c1)C(N1CCCCCC1)=N2 | -1 | 0.9 | -14 | 0.9 | 0.8 | 10
CSc1nsc(/C=C/Nc2ccc(O)cc2C)c1C#N | 5 | 0.5 | -6 | 0.3 | 0.8 | 46
COc1cc2c(cc1OC)-c1cc3ccc4c(c3c[n+]1CC2)OCO4 | 52* | 0.9 | -306 | 0.5 | 0.8 | 8
Clc1ccc(-c2ccc(CNCC3CCCO3)o2)cc1 (configuration not stated) | . | . | 6 | . | . | .
Cc1cccc(CCNC(=O)C2CCN(S(=O)(=O)c3cccc4nsnc34)CC2)c1 | 1 | 0.8 | -11 | 1 | 1 | 15
Oc1ccccc1/C=N/Nc1ncc(Br)cn1 | 58* | 0.9 | -4 | 0.8 | 0.8 | 14
C=CCN(c1ccccc1Cl)S(=O)(=O)c1cccc(C(=O)OCC(=O)N(C)C2CCS(=O)(=O)C2)c1 (configuration not stated) | 6 | 1 | -7 | 1 | 1 | 2
Clc1cccc(N/N=C/c2ccncc2)c1 | -13 | 0.9 | -39 | 1.2 | 1.1 | 10
